High-throughput results from PubChem BioAssay.
Hits are enriched below; roughly 4.5% of the tested compounds scored in any of these assays.
AHR activator: activates the human aryl hydrocarbon receptor | AHR-responsive luciferase reporter cells, luminescence | P35869 | activation, % at 5 µM | 2.5% of 320,000 active | AID 2796; in the data active means activation above about 47%;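 further: 0% = vehicle wells and 100% = reference agonist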
Target sequence (P35869 whole entry, looked up): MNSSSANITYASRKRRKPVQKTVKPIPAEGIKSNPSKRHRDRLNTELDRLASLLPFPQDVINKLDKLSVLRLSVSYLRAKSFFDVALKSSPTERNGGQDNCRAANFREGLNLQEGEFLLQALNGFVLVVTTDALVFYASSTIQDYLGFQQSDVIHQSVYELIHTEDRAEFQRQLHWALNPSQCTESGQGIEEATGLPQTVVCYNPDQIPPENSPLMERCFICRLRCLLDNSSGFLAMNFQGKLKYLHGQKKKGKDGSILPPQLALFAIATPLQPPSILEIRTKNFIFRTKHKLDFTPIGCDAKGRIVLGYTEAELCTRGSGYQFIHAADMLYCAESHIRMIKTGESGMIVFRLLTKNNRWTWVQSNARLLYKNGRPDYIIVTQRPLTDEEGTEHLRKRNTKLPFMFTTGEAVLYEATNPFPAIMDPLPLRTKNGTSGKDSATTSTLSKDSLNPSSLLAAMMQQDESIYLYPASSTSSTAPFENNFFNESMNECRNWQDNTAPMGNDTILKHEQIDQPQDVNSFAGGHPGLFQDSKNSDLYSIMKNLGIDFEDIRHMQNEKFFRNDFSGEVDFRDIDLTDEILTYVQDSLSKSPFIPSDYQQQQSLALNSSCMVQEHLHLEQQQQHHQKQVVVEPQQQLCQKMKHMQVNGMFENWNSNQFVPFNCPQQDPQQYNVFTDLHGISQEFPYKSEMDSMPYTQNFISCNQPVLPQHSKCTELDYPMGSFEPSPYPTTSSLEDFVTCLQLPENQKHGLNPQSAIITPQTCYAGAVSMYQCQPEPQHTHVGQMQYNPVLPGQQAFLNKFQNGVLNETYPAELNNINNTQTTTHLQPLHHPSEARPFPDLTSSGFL
NF-kB expr up: compounds increasing NF-kB expression in human neuronal cells; NF-kB reporter expression; active compounds read high; fold change at 12.5 µM; 1.6% of 190,000 active; AID 1239; in the data active means fold change above about 3.3
Mdm2 ligase inh: inhibitors of human Mdm2 E3 ubiquitin ligase; 0.11% of 210,000 active; cell-based MDM2 ubiquitination luciferase reporter, 2 h; 0 = plate control, 100 = twice control, blank-subtracted; Q00987; AID 1230; signal enhancement, % at 5 µM;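 active means signal enhancement of 30% or more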;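 further: luminescence tracks abundance of the self-degrading MDM2-luciferase fusion protein; higher signal means inhibition of MDM2 E3 ligase activity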
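Timing – 2 h compound exposure at 37 °C · Assay system – mammalian cells stably expressing self-ubiquitinating, self-degrading MDM2 E3–luciferase fusion · Amount – 2000 cells seeded into each well · Measure – % luminescence enhancement versus blank-corrected plate control mean · Measured by – SteadyLite luminescence, 15 min reagent step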
STAT1 activator: increases IFN-gamma driven STAT1 reporter signal; NIH 3T3 STAT1-luciferase reporter, luminescence; 100% = IFN-gamma alone, no compound; activation (% of control), % at 5.5 µM; 2.6% of 200,000 active;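 active means activation above the screen-wide mean activation plus 3 SD, cut at about 130% in these data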;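 further: raw ratio to IFN-gamma control signal so 100% means no change and 0% no light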
APP 5'UTR act: activates APP 5'UTR luciferase reporter. SH-SY5Y APP 5'UTR luciferase reporter, luminescence; zero percent = DMSO vehicle wells. activation, % at 2 µM. 1% of 190,000 active;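 active means activation above a set limit, based on mean plus 3 SD of controls, cut at about 140% in these data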
PERK inhibitor: blocks human PERK kinase; CHO PERK-DD fusion, SEAP luminescence translation reporter; Q9NZJ5; AID 1416; inhibition, % at 5.6 µM; 0.17% of 220,000 active;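 active means inhibition above the mean inhibition of all tested compounds plus 3 SD, set separately per screening campaign, cut at about 2.9% in these data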;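 further: PERK kinase domain activated by AP20187 dimerizer at 100 nM; 0% = DMSO with dimerizer and 100% = rapamycin at 8.4 µM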
AHR act confirm: confirmation of human aryl hydrocarbon receptor activators; human cells, AHR-responsive luciferase reporter, luminescence; 87% of 2,300 active; shares compounds with AHR activator; activation, % at 9 µM; in the data active means activation above about 49%;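 further: HepG2 hepatoma cells carrying a DRE-driven firefly luciferase reporter; 0% = vehicle wells and 100% = reference agonist wells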
PXR counter: counter-screen for AHR activators: human PXR activators; shares compounds with AHR activator; cell-based PXR reporter, luciferase luminescence; activation, % at 11.6 µM; 88% of 2,300 active; in the data active means activation above about 11%;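 further: human hepatoma DPX-2 cells expressing full-length human PXR; 0% = DMSO and 100% = reference agonist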
Numbers without * were called inactive; · = no result given.

SMILES | AHR activator | NF-kB expr up | Mdm2 ligase inh | STAT1 activator | APP 5'UTR act | PERK inhibitor | AHR act confirm | PXR counter
O=C(CN(C(=O)C1CSC(=O)C1)c1ccc(F)cc1)NCc1ccc2c(c1)OCO2 (stereo unspecified) | 0 | · | · | · | · | · | · | ·
O=C(Nc1ccccc1)c1oc2ccccc2c1NC(=O)C1CC1 | 103* | · | · | · | · | · | -3 | 51*
O=C(CCCc1nc2ccccc2s1)NCc1ccc(F)cc1 | 0 | 1.1 | 19 | 94 | -3 | 0 | · | ·
CCn1c2ccccc2c2cc(NC(=O)c3cccc([N+](=O)[O-])c3C)ccc21 | 113* | 0.83 | -12 | 105 | 20 | 0 | 87* | 55*
c1ccc(OCc2nnc3sc(-c4cccs4)nn23)cc1 | 139* | 1.2 | -16 | 101 | -1 | 0 | 81* | 18*
COc1cc(NC(=O)C/C(C)=N/NC(=O)C(OC)c2ccccc2)c(OC)cc1Cl (stereo unspecified) | 105* | 0.93 | -3 | 108 | -6 | 0 | 24 | 10
Brc1ccc(-c2nnc(-c3ccccc3)c(N3CCSCC3)n2)cc1 | 123* | 1.9 | -5 | 108 | 23 | 0 | 93* | 75*
COc1cc(NC(=O)C(C)Oc2ccccc2)ccc1NC(=O)COc1ccccc1 (stereo unspecified) | 24 | · | · | · | · | · | · | ·
C[C@H](NC(=O)[C@@H]1CSC2c3ccccc3C(=O)N21)C(=O)NCCc1ccc(F)cc1 (stereo partly specified) | 96* | · | · | · | · | · | 104* | 55*
COc1cc(NC(=O)c2nccnc2N)cc(C(=O)Nc2cccc(C(F)(F)F)c2)c1 | 25 | · | 5 | · | · | · | · | ·
CC(NC(=O)CCNC(=O)c1ccccc1Cl)c1ccc(-n2ccnc2)cc1 (stereo unspecified) | 11 | · | · | · | · | · | · | ·
O=C(Nc1ccn(Cc2ccccc2)n1)c1ccc2c(c1)OCO2 | 112* | 1.8 | -16 | 123 | 43 | 0 | 77* | 43*
CCC(C)(C)NC(=O)CN(Cc1ccccc1)C(=O)CCC(=O)Nc1nccs1 | -1 | · | · | · | · | · | · | ·
COCCn1c(C)cc(/C=C2/NC(=O)N(c3cccc(Cl)c3)C2=O)c1C | 122* | 0.97 | -6 | 138* | 57 | 1 | 5 | 74*
COc1ccccc1Nc1nc(NCCO)nc(N)c1[N+](=O)[O-] | 97* | · | -21 | · | · | 0 | 128* | ·
NC(=O)c1c(NC(=O)c2ccccc2F)sc2c1CCCC2 | 205* | · | · | · | · | · | 104* | 28*
COc1cc2cc(CN(CCc3ccccc3C)C(=S)NCCCN(C)C)c(=O)[nH]c2cc1OC | 2 | 0.77 | -17 | 102 | 5 | 0 | · | ·
CC(/C=C/c1ccccc1)=N\Nc1nc(-c2ccccc2)cs1 | 1 | 1.2 | 1 | 94 | 0 | 0 | · | ·
O=C1c2[nH]nc(-c3ccccc3O)c2C(c2cccc(Cl)c2)N1Cc1ccco1 (stereo unspecified) | 6 | 0.82 | -33 | 97 | 0 | 0 | · | ·
CCOc1ncccc1C(=O)NNC(=O)c1ccc(NS(=O)(=O)c2cccs2)cc1 | 25 | · | · | · | · | · | · | ·
O=c1c2[nH]c3cccc(Cl)c3c2ncn1Cc1ccncc1 | 84* | 1 | -21 | 103 | 14 | 0 | 74* | 19*
Cc1cc(=O)[nH]c(-c2ccc(C(F)(F)F)cc2)n1 | 87* | · | -7 | · | · | 2 | 114* | 11*
COc1ccc(NC(=O)c2nc[nH]c2C(=O)NCCCCCNC(=O)OC(C)(C)C)cc1 | 133* | · | · | · | · | · | 141* | 30*
Cc1nnc(NC(=O)CCSc2ccc(Cl)cc2)s1 | -3 | 1.2 | -36 | 101 | 11 | 3 | · | ·
Cc1ccc(SCC(=O)O/N=C(\N)c2ccncc2)cc1 | -3 | · | · | · | · | · | · | ·
SMILES | AHR activator | NF-kB expr up | Mdm2 ligase inh | STAT1 activator | APP 5'UTR act | PERK inhibitor | AHR act confirm | PXR counter
Clc1ccccc1C1CC(c2ccccc2)=Nc2ccccc2N1 (stereo unspecified) | 14 | · | 0 | · | · | 1 | · | ·
Cc1cc(C)c(C)c(S(=O)(=O)N2CCCN(C)CC2)c1C | -2 | · | · | · | · | · | · | ·
COCC(C)n1c(C)cc(C(=O)CSc2nc3ccccc3c(=O)[nH]2)c1C (stereo unspecified) | 2 | 0.98 | -7 | 85 | 0 | 0 | · | ·
Cc1cc(C(=O)NN=C(CCC(=O)O)c2cccs2)c(C)o1 | 15 | · | · | · | · | · | · | ·
CC(=O)Nc1ccc(NC(=O)CCN2C(=O)c3ccccc3C2=O)cc1 | 1 | · | · | · | · | · | · | ·
CCCNC(=O)c1onc(CS(=O)(=O)c2cc(C)cc(C)c2)c1C(=O)NCCC | 9 | · | · | · | · | · | · | ·
C[C@H](NC(=O)CCCOc1ccc(Cl)cc1Cl)c1nnc2ccccn12 | 0 | · | · | · | · | · | · | ·
O=C(Nc1cc(F)c(Br)cc1F)c1ccc(Cl)cc1 | 83* | · | -9 | · | · | 1 | 98* | 31*
CCOC(=O)c1cnc2c(ccc3ccccc32)c1N | 1 | · | · | · | · | · | · | ·
Cc1cccc(NC(=S)NNC(=O)c2ccccc2OC(F)F)c1 | 116* | 1.2 | -9 | 96 | 3 | 1 | 121* | 34*
CN(C)c1ccc(/C=N\NC(=O)c2csnn2)cc1 | 111* | 3.4* | -62 | 112 | 9 | 1 | 55* | 10*
CC(C)(C)n1nnnc1CN(Cc1ccco1)Cc1cc2cc3c(cc2[nH]c1=O)OCO3 | 111* | 1.2 | -10 | 102 | 3 | 0 | 96* | 197*
Cc1cc(=O)oc(C)c1C(=O)OCC(=O)c1ccc(Cl)cc1 | -8 | 1.3 | 0 | 92 | 10 | 1 | · | ·
CC(C)n1cc(/C=N/NC(=O)COc2cccc3cccnc23)c2ccccc21 | 45 | 0.53 | -31 | 91 | -2 | 0 | · | ·
CCOc1cccc(/C=C/c2ccc3cccc(O)c3n2)c1O | 96* | · | · | · | · | · | 109* | 8
COc1cccc(-n2nnc3c(=O)n(CC(=O)Nc4ccc(C)cc4)cnc32)c1 | 0 | 1.1 | 9 | 104 | 17 | 1 | · | ·
Cn1ccc2cc(NC(=O)Nc3cccnc3)ccc21 | 89* | · | · | · | · | · | 55* | 21*
Cc1ccc(-n2nc3ccc(N)cc3n2)cc1 | 88* | 2.7 | -27 | 150* | 7 | 1 | 76* | 10
Cc1cc(OCc2nc3ccccc3s2)ccc1N | 86* | · | -12 | · | · | 0 | 92* | 34*
O=C(NC(=S)NC1CCCCC1)c1ccccc1[N+](=O)[O-] | 1 | · | · | · | · | · | · | ·
O=C(NCc1n[nH]c(=S)n1-c1ccc(Br)cc1)c1ccc(S(=O)(=O)N2CCOCC2)cc1 | 3 | 1.3 | -24 | 96 | 2 | 1 | · | ·
Cc1occc1C(=O)Nc1ccc2c(c1)OCO2 | 125* | 1 | -4 | 124 | 49 | -1 | 51* | 47*
